According to ChEMBL document CHEMBL4177525, “Synthesis and evaluation of frentizole-based indolyl thiourea analogues as MAO/ABAD inhibitors for Alzheimer's disease treatment” (Bioorg Med Chem, 2017):
Active and inactive are the calls of the source. The rule behind the calls is not given here.

Key:
[1] = target: T1, peroxidase (horseradish peroxidase) (Raphanus sativus, UniProt K7N5L9); assay: Inhibition of horse radish peroxidase assessed as residual activity at 50 uM by amplex red dye based fluorescence assay; conditions: horseradish peroxidase (isolated enzyme), probe Amplex Red, read-out: Activity
Summary of the method: (§1)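 HRP (0.02 U/mL) given H2O2 20 µM directly as substrate plus Ampliflu Red 20 µM in 50 mM potassium phosphate pH 7.4. Compound at 50 or 5 µM, 1% DMSO; controls DMSO only. Resorufin fluorescence read at ex 535/em 595 nm, 30°C, as remaining HRP activity.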

[2] = target: T1, peroxidase (horseradish peroxidase); assay: Inhibition of horse radish peroxidase assessed as residual activity at 5 uM by amplex red dye based fluorescence assay; conditions: horseradish peroxidase (isolated enzyme), probe Amplex Red, read-out: Activity; summary of the method: as §1
[3] = target: Peroxidase (Raphanus sativus, UniProt K7N5L9); assay: Inhibition of horse radish peroxidase assessed as residual activity by amplex red dye based fluorescence assay; summary of the method: as §1
[4] = target: Amyloid beta-binding alcohol dehydrogenase (Homo sapiens, UniProt Q2L8D9); assay: Inhibition of ABAD (unknown origin) assessed as residual activity at 100 uM using acetoacetyl-CoA in presence of NADH by spectrophotometric assay relative to control
Summary of the method: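 Recombinant ABAD at 0.5 µg/mL with NADH 250 µM and acetoacetyl-CoA 120 µM; compound at 100 µM in 1% DMSO, controls with matching DMSO. Buffer 10 mM HEPES, 0.5% gelatin, pH 7.4 at 37°C. NADH consumption read as falling absorbance at 340 nm; reported as % remaining activity ± SEM from two biological repeats, each with three technical repeats.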

[5] = Cytotoxicity against CHOK1 cells assessed as reduction in cell viability after 24 hrs by MTT assay; type: cell-based, Cricetulus griseus; conditions: chinese hamster, CHO-K1 cells; read-out: LC50
Summary of the method: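 CHO-K1 cells grown as ECACC recommends, seeded 8000 per well; compounds from DMSO stocks diluted in F-12 with 10% FBS and 1% pen/strep (final DMSO at most 0.5%), exposed 24 h. Medium then replaced with 10 µM MTT for about 3 h, formazan dissolved in DMSO, absorbance read at 570 nm (650 nm reference). LC50 from control-subtracted triplicates by four-parameter regression; mean ± SEM of 3 independent runs.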

[6] = target: T2, Amine oxidase [flavin-containing] A (Homo sapiens, UniProt P21397); assay: Inhibition of human purified MAO-A expressed in insect cell membranes assessed as reduction in conversion of kynuramine to 4-hydroxyquinoline by spectrophotometric assay
T2 sequence (P21397 whole entry): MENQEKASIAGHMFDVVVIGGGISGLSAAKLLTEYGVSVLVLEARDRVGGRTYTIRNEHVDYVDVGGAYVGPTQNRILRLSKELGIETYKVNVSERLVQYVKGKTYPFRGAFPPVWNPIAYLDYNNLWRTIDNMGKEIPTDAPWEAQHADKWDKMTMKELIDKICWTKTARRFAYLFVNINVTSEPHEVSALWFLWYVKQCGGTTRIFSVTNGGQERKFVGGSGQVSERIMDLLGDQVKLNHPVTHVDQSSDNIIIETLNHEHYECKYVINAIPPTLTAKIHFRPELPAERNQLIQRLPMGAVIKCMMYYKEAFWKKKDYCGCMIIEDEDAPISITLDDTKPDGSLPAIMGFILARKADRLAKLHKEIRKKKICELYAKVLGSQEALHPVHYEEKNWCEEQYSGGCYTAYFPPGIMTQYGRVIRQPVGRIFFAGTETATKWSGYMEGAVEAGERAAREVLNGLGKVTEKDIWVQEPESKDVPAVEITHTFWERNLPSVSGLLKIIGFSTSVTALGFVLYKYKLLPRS

[7] = Solubility of the compound at 100 uM; type: physicochemical
Summary of the method: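 Compounds checked for solubility in assay buffer at 100 µM.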

[8] = Quenching activity of the compound assessed as reduction in resorufin fluorescence; type: functional
Summary of the method: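 Resorufin at 1 µM and 10 µM measured for fluorescence in the presence of compound at 50 µM.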

[9] = target: T3, Amine oxidase [flavin-containing] B (Homo sapiens, UniProt P27338); assay: Inhibition of human membrane bound MAO-B expressed in insect cell membranes assessed as reduction in conversion of kynuramine to 4-hydroxyquinoline by spectrophotometric assay
T3 sequence (P27338 whole entry): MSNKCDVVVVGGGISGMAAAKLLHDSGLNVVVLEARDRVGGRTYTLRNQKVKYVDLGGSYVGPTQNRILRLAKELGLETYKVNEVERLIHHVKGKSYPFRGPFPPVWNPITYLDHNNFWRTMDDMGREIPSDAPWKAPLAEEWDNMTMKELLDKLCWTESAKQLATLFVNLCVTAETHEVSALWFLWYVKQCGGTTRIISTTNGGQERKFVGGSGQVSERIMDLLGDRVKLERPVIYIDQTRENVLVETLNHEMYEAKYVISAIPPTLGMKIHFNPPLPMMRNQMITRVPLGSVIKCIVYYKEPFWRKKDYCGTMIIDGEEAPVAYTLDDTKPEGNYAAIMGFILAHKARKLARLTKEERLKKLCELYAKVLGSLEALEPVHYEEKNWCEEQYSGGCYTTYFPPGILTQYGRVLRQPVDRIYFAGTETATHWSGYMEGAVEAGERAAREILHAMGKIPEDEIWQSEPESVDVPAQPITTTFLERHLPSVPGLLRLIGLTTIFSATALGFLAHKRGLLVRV
Summary of the method: (§2)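 Human MAO-A or MAO-B expressed in insect cell membranes, diluted 1/4000 (A) or 1/2000 (B). Kynuramine at 2×KM: 60 µM for MAO-A, 30 µM for MAO-B. Assay in 50 mM potassium phosphate pH 7.5, 30°C, 1% DMSO, absorbance at 314 nm. Inhibitor varied over 4 orders of magnitude, up to 100 µM. Linear rates from 8-10 assays fitted by 3-parameter regression with bottom fixed at zero; IC50 ± SE of estimate.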

[10] = target: T2, Amine oxidase [flavin-containing] A; assay: Inhibition of human membrane bound MAO-A expressed in insect cell membranes assessed as reduction in conversion of kynuramine to 4-hydroxyquinoline by spectrophotometric assay; summary of the method: as §2
[11] = Lipophilicity of the compound assessed as capacity factor at pH 3.5 by HPLC analysis; type: physicochemical; conditions: buffer
Summary of the method: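 Capacity factor k from gradient HPLC on reversed-phase C18 in acid polar organic mode, pH ~3.5.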

Sequence of Peroxidase (K7N5L9 whole entry): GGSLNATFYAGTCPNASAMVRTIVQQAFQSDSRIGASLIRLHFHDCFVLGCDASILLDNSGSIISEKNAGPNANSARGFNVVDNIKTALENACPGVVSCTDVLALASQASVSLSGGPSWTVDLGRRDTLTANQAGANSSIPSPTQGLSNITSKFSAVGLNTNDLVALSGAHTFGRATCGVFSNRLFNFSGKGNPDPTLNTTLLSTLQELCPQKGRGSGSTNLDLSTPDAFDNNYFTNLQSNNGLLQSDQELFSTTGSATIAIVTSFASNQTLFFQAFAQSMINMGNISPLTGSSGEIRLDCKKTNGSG
T1 sequence (K7N5L9 whole entry): as above

| SMILES | activity at 50 µM [1] | activity at 5 µM [2] | IC50 [3] | Activity [4] | CC50 at 24 h [5] | IC50 [6] | solubility [7] | Activity [8] | IC50 ([9]; read-out: IC50) | IC50 ([10]; read-out: IC50) | IC50 ([6]; read-out: IC50) | IC50 [9] | IC50 [10] | K [11] |
| --- | --- | --- | --- | --- | --- | --- | --- | --- | --- | --- | --- | --- | --- | --- |
| Oc1ccc(CNC(=S)Nc2ccc3[nH]ccc3c2)cc1O | 31.2% | 38.3% | 0.8 µM | 81.5% | 471 µM | Not Active | Soluble | inactive |  |  |  |  |  |  |
| Cc1ccc(NC(=S)Nc2ccc3[nH]ccc3c2)c(O)c1 | 36.2% | 47.3% |  | 87.2% | 370 µM | Not Active | Soluble | inactive | 3.2 µM | 24 µM |  |  |  |  |
| O=C(c1ccccc1)c1ccc(NC(=S)Nc2ccc3[nH]ccc3c2)cc1 | 71.4% | 79.1% |  | 80.4% | 20 µM | Not Active | Soluble | inactive |  |  |  |  |  |  |
| Oc1ccccc1NC(=S)Nc1ccc2[nH]ccc2c1 | 36.9% | 43.9% | 0.8 µM | 85% | 509 µM |  | Soluble | inactive | 4 µM | 14 µM | 39 µM |  |  |  |
| CC(=O)c1ccc(NC(=S)Nc2ccc3[nH]ccc3c2)cc1 | 41.8% | 66.3% |  | 79.2% | 154 µM |  | Soluble | inactive |  |  | 67 µM |  |  |  |
| COc1ccc2nc(NC(=O)Nc3ccccc3)sc2c1 [FRENTIZOLE] |  |  |  |  | 31 µM | Not Active |  |  |  |  |  | Not Active | Not Active |  |
| Oc1ccc(NC(=S)Nc2ccc3[nH]ccc3c2)cc1Cl | 26.4% | 39.9% | 1.01 µM | 49.1% | 447 µM |  | Soluble | inactive | 8.6 µM | 58 µM | 58 µM |  |  | 3.76 |
| Oc1cc(Cl)ccc1NC(=S)Nc1ccc2[nH]ccc2c1 | 35.9% | 58.9% |  | 76% | 251 µM |  | Soluble | inactive | 0.3 µM | 6.3 µM | 39 µM |  |  |  |
| S=C(Nc1ccc(Oc2ccccc2)cc1)Nc1ccc2[nH]ccc2c1 | 65.6% | 73.1% |  | 90.9% | 36 µM | Not Active | Soluble | inactive |  |  |  |  |  |  |
| COc1ccc(NC(=S)Nc2ccc3[nH]ccc3c2)cc1OC | 41.5% | 61% |  | 93.8% | 797 µM | Not Active | Soluble | inactive |  |  |  |  |  |  |
| CC(=O)Nc1ccc(NC(=S)Nc2ccc3[nH]ccc3c2)cc1 | 39.3% | 68.1% |  | 93% | 1040 µM |  | Soluble | inactive | 37 µM | 70 µM | 71 µM |  |  |  |
| S=C(Nc1ccc(Br)cc1)Nc1ccc2[nH]ccc2c1 | 52.8% | 82% |  | 83% | 220 µM |  | Soluble | inactive | 58 µM | 23 µM | 5.9 µM |  |  | 4.355 |
| COc1ccc(NC(=S)Nc2ccc3[nH]ccc3c2)cc1 | 46.5% | 67.6% |  | 91.3% | 476 µM |  | Soluble | inactive | 37 µM | 36 µM | 36 µM |  |  |  |
| S=C(Nc1ccc2[nH]ccc2c1)Nc1cccc2cnccc12 | 47.9% | 63.3% |  | 96.5% | > 400 µM |  | Soluble | inactive | 4 µM | 24 µM | 24 µM |  |  |  |
| Oc1ccc(NC(=S)Nc2ccc3[nH]ccc3c2)cc1 | 31% | 41.5% | 1.01 µM | 90.9% | 848 µM | Not Active | Soluble | inactive | 17 µM | > 100 µM |  |  |  |  |
| OCc1ccc(NC(=S)Nc2ccc3[nH]ccc3c2)cc1 | 51.4% | 88.2% |  | 84.2% | 1080 µM | Not Active | Soluble | inactive |  |  |  |  |  |  |
| COC(=O)c1cc(NC(=S)Nc2ccc3[nH]ccc3c2)ccc1O | 42.2% | 61.2% |  | 90% | 423 µM | Not Active | Soluble | inactive | 31 µM | > 100 µM |  |  |  |  |
| CCOC(=O)c1ccc(NC(=S)Nc2ccc3[nH]ccc3c2)cc1 | 36.6% | 65.8% |  | 74.6% | 123 µM |  | Soluble | inactive |  |  | 71 µM |  |  |  |
| COc1ccc(CNC(=S)Nc2ccc3[nH]ccc3c2)cc1 | 54.4% | 83.5% |  | 88.5% | 232 µM | Not Active | Soluble | inactive |  |  |  |  |  |  |
| Oc1cccc(NC(=S)Nc2ccc3[nH]ccc3c2)c1 | 50.9% | 81.4% |  | 91.6% | 977 µM | Not Active | Soluble | inactive |  |  |  |  |  |  |
| S=C(Nc1ccccc1)Nc1ccc2[nH]ccc2c1 | 46.1% | 81.4% |  | 85.8% | 337 µM |  | Soluble | inactive | 60 µM | 57.5 µM | > 30 µM |  |  |  |
